Laboratory results reported in ChEMBL document CHEMBL4811308, “Design, synthesis and broad spectrum antibreast cancer activity of diarylindoles via induction of apoptosis in aggressive breast cancer cells” (Bioorg Med Chem, 2021).

Assays:
Assay type in all cases: organism-based
[1] = Acute toxicity in Swiss albino mouse assessed as protein level at 5 mg/kg, po administered once and observed for 7 days (reference value: 2.01 +/- 0.11 mg/ml); details: in vivo, 168 h, time 7 day
[2] = Acute toxicity in Swiss albino mouse assessed as triglyceride level at 5 mg/kg, po administered once and observed for 7 days (reference value: 81.12 +/- 7.75 mg/dl); details: in vivo, 168 h, time 7 day
[3] = Acute toxicity in Swiss albino mouse assessed as hemoglobin level at 50 mg/kg, po administered once and observed for 7 days (reference value: 17.35 +/- 0.3 gm/dl); details: in vivo, 168 h, time 7 day
[4] = Acute toxicity in Swiss albino mouse assessed as RBC level at 5 mg/kg, po administered once and observed for 7 days (reference value: 9.21 +/- 0.32 /mm3); details: in vivo, 168 h, time 7 day
[5] = Acute toxicity in Swiss albino mouse assessed as SGOT level at 50 mg/kg, po administered once and observed for 7 days (reference value: 22.94 +/- 4.04 U/L); details: in vivo, 168 h, time 7 day
[6] = Acute toxicity in Swiss albino mouse assessed as protein level at 50 mg/kg, po administered once and observed for 7 days (reference value: 2.01 +/- 0.11 mg/ml); details: in vivo, 168 h, time 7 day
[7] = Acute toxicity in Swiss albino mouse assessed as triglyceride level at 50 mg/kg, po administered once and observed for 7 days (reference value: 81.12 +/- 7.75 mg/dl); details: in vivo, 168 h, time 7 day
[8] = Acute toxicity in Swiss albino mouse assessed as SGPT level at 50 mg/kg, po administered once and observed for 7 days (reference value: 12.65 +/- 2.98 U/L); details: in vivo, 168 h, time 7 day
[9] = Acute toxicity in Swiss albino mouse assessed as mortality at 5 to 300 mg/kg, po administered once and observed for 7 days; details: in vivo, 168 h, dose 5-300 mg/kg, time 7 day
Outline: (§1)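 Acute oral toxicity per OECD guideline 423; mice 20–25 g, 3 male + 3 female per group, acclimatized 7 days at 22 ± 5 °C, 12 h light/dark. Compound dissolved in minimal DMSO, diluted in 0.7% CMC, single oral dose of 5, 50 or 300 mg/kg; controls given vehicle only. Clinical signs checked hourly on dosing day, then daily. Samples and body weights taken on day 7.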

[10] = Acute toxicity in Swiss albino mouse assessed as creatinine level at 300 mg/kg, po administered once and observed for 7 days (reference value: 0.11 +/- 0.03 mg/dL); details: in vivo, 168 h, time 7 day
[11] = Acute toxicity in Swiss albino mouse assessed as body weight at 5 mg/kg, po administered once and observed for 7 days (reference value: 22.75 +/- 0.93 gm); details: in vivo, 168 h, time 7 day
[12] = Acute toxicity in Swiss albino mouse assessed as cholesterol level at 50 mg/kg, po administered once and observed for 7 days (reference value: 122.05 +/- 8.12 mg/dl); details: in vivo, 168 h, time 7 day
[13] = Acute toxicity in Swiss albino mouse assessed as effect on response of organism at 5 to 300 mg/kg, po administered once and observed for 7 days; details: in vivo, 168 h, dose 5-300 mg/kg, time 7 day; outline: as §1
[14] = Acute toxicity in Swiss albino mouse assessed as creatinine level at 50 mg/kg, po administered once and observed for 7 days (reference value: 0.11 +/- 0.03 mg/dL); details: in vivo, 168 h, time 7 day
[15] = Acute toxicity in Swiss albino mouse assessed as absolute spleen weight at 5 to 300 mg/kg, po administered once and observed for 7 days; details: in vivo, 168 h, dose 5-300 mg/kg, time 7 day; outline: as §1
[16] = Acute toxicity in Swiss albino mouse assessed as SGOT level at 5 mg/kg, po administered once and observed for 7 days (reference value: 22.94 +/- 4.04 U/L); details: in vivo, 168 h, time 7 day
[17] = Acute toxicity in Swiss albino mouse assessed as absolute kidney weight at 5 to 300 mg/kg, po administered once and observed for 7 days; details: in vivo, 168 h, dose 5-300 mg/kg, time 7 day; outline: as §1
[18] = Acute toxicity in Swiss albino mouse assessed as relative heart weight at 5 to 300 mg/kg, po administered once and observed for 7 days; details: in vivo, 168 h, dose 5-300 mg/kg, time 7 day; outline: as §1
[19] = Acute toxicity in Swiss albino mouse assessed as absolute liver weight at 5 to 300 mg/kg, po administered once and observed for 7 days; details: in vivo, 168 h, dose 5-300 mg/kg, time 7 day; outline: as §1
[20] = Acute toxicity in Swiss albino mouse assessed as bilirubin level at 300 mg/kg, po administered once and observed for 7 days (reference value: 0.44 +/- 0.06 mg/dl); details: in vivo, 168 h, time 7 day
[21] = Acute toxicity in Swiss albino mouse assessed as effect on posture at 5 to 300 mg/kg, po administered once and observed for 7 days; details: in vivo, 168 h, dose 5-300 mg/kg, time 7 day; outline: as §1
[22] = Acute toxicity in Swiss albino mouse assessed as SGOT level at 300 mg/kg, po administered once and observed for 7 days (reference value: 22.94 +/- 4.04 U/L); details: in vivo, 168 h, time 7 day
[23] = Acute toxicity in Swiss albino mouse assessed as relative brain weight at 5 to 300 mg/kg, po administered once and observed for 7 days; details: in vivo, 168 h, dose 5-300 mg/kg, time 7 day; outline: as §1
[24] = Acute toxicity in Swiss albino mouse assessed as RBC level at 300 mg/kg, po administered once and observed for 7 days (reference value: 9.21 +/- 0.32 /mm3); details: in vivo, 168 h, time 7 day
[25] = Acute toxicity in Swiss albino mouse assessed as effect on gait at 5 to 300 mg/kg, po administered once and observed for 7 days; details: in vivo, 168 h, dose 5-300 mg/kg, time 7 day; outline: as §1
[26] = Acute toxicity in Swiss albino mouse assessed as WBC level at 50 mg/kg, po administered once and observed for 7 days (reference value: 8.55 +/- 2.71 /mm3); details: in vivo, 168 h, time 7 day
[27] = Acute toxicity in Swiss albino mouse assessed as body weight at 300 mg/kg, po administered once and observed for 7 days (reference value: 22.75 +/- 0.93 gm); details: in vivo, 168 h, time 7 day
[28] = Acute toxicity in Swiss albino mouse assessed as relative liver weight at 5 to 300 mg/kg, po administered once and observed for 7 days; details: in vivo, 168 h, dose 5-300 mg/kg, time 7 day; outline: as §1
[29] = Acute toxicity in Swiss albino mouse assessed as ALP level at 50 mg/kg, po administered once and observed for 7 days (reference value: 123.22 +/- 16.04 U/L); details: in vivo, 168 h, time 7 day
[30] = Acute toxicity in Swiss albino mouse assessed as albumin at 300 mg/kg, po administered once and observed for 7 days (reference value: 1.62 +/- 0.09 g/dl); details: in vivo, 168 h, time 7 day
[31] = Acute toxicity in Swiss albino mouse assessed as relative spleen weight at 5 to 300 mg/kg, po administered once and observed for 7 days; details: in vivo, 168 h, dose 5-300 mg/kg, time 7 day; outline: as §1
[32] = Acute toxicity in Swiss albino mouse assessed as SGPT level at 5 mg/kg, po administered once and observed for 7 days (reference value: 12.65 +/- 2.98 U/L); details: in vivo, 168 h, time 7 day
[33] = Acute toxicity in Swiss albino mouse assessed as bilirubin level at 50 mg/kg, po administered once and observed for 7 days (reference value: 0.44 +/- 0.06 mg/dl); details: in vivo, 168 h, time 7 day
[34] = Acute toxicity in Swiss albino mouse assessed as WBC level at 5 mg/kg, po administered once and observed for 7 days (reference value: 8.55 +/- 2.71 /mm3); details: in vivo, 168 h, time 7 day
[35] = Acute toxicity in Swiss albino mouse assessed as ALP level at 5 mg/kg, po administered once and observed for 7 days (reference value: 123.22 +/- 16.04 U/L); details: in vivo, 168 h, time 7 day
[36] = Acute toxicity in Swiss albino mouse assessed as absolute brain weight at 5 to 300 mg/kg, po administered once and observed for 7 days; details: in vivo, 168 h, dose 5-300 mg/kg, time 7 day; outline: as §1

SMILES | Activity [1] [mg/mL] | Activity [2] [mg/dL] | Activity [3] [g/dL] | Activity [4] [million/mm3] | Activity [5] [U/L] | Activity [6] [mg/mL] | Activity [7] [mg/dL] | Activity [8] [U/L] | Activity [9] | Activity [10] [mg/dL] | Activity [11] [g] | Activity [12] [mg/dL] | Activity [13] | Activity [14] [mg/dL] | Activity [15] | Activity [16] [U/L] | Activity [17] | Activity [18] | Activity [19] | Activity [20] [mg/dL] | also measured
COc1ccc2c(c1)c(Cc1ccc(OCCN(C)C)cc1)c(-c1cc(OC)c(OC)c(OC)c1)n2Cc1ccc(OCCN(C)C)cc1 | 1.61 | 63.83 | 17.01 | 9.67 | 21.92 | 1.48 | 91.7 | 15.07 | Non-Toxic | 0.15 | 21.71 | 121.96 | Non-Toxic | 0.14 | Non-Toxic | 22.11 | Non-Toxic | Non-Toxic | Non-Toxic | 0.36 | Activity [21]: Non-Toxic; Activity [22]: 27.73 U/L; Activity [23]: Non-Toxic; Activity [24]: 9.45 million/mm3; Activity [25]: Non-Toxic; Activity [26]: 4.86 thousands/mm3; Activity [27]: 21.88 g; Activity [28]: Non-Toxic; Activity [29]: 106.88 U/L; Activity [30]: 1.94 g/dL; Activity [31]: Non-Toxic; Activity [32]: 14.47 U/L; Activity [33]: 0.35 mg/dL; Activity [34]: 6.73 thousands/mm3; Activity [35]: 97.53 U/L; Activity [36]: Non-Toxic
COc1ccc2c(c1)c(Cc1ccc(OC(C)CN(C)C)cc1)c(-c1cc(OC)c(OC)c(OC)c1)n2Cc1ccc(OC(C)CN(C)C)cc1 (configuration not stated) | 1.57 | 105.82 | 15.21 | 9.12 | 33.28 | 1.28 | 83.99 | 18.69 | Non-Toxic | 0.14 | 21.6 | 108.65 | Non-Toxic | 0.12 | Non-Toxic | 28.86 | Non-Toxic | Non-Toxic | Non-Toxic | 0.36 | Activity [21]: Non-Toxic; Activity [22]: 33.25 U/L; Activity [23]: Non-Toxic; Activity [24]: 7.96 million/mm3; Activity [25]: Non-Toxic; Activity [26]: 7.5 thousands/mm3; Activity [27]: 22.75 g; Activity [28]: Non-Toxic; Activity [29]: 84.85 U/L; Activity [30]: 1.53 g/dL; Activity [31]: Non-Toxic; Activity [32]: 11.82 U/L; Activity [33]: 0.39 mg/dL; Activity [34]: 6.23 thousands/mm3; Activity [35]: 87.76 U/L; Activity [36]: Non-Toxic
